Assay results from ChEMBL document CHEMBL1155362, “Synthesis, characterization and derivatization of some novel types of mono- and bis-imidazolidineiminothiones and imidazolidineiminodithiones with antitumor, antiviral, antibacterial and antifungal activities--part I” (Eur J Med Chem, 2009).
Active and inactive are the calls of the source. The calls are words filed in the database; no cut-off is given here.

Columns and labels:
[1] = tested on: Coxsackievirus B4; assay: Antiviral activity against Coxsackievirus B4 infected african green monkey Vero cells at 10^-4 dilution of 5 mg/ml by plaque formation assay; format: functional, organism-based
Method in brief: (§1)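 Compound dilutions prepared from a 5 mg/mL DMSO stock, using the maximum non-toxic dilution for Vero cells over 3 days; 0.1 mL virus (10³) mixed with 0.1 mL compound for 1 h at room temperature; mixture inoculated onto washed Vero monolayers in 12-well plates and adsorbed at 37 °C; 2× MEM/agarose overlay applied; read-out % reduction in plaque count versus untreated virus control.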

[2] = tested on: Salmonella typhi; assay: Antibacterial activity against Salmonella typhi NCIMB 9331 at 4 mg/ml by agar disk diffusion assay; format: functional, Salmonella enterica subsp. enterica serovar Typhi; conditions: Salmonella enterica, read-out: DIZ
[3] = tested on: Human alphaherpesvirus 1; assay: Antiviral activity against HSV1 infected african green monkey Vero cells at 10^-4 dilution of 5 mg/ml by plaque formation assay; format: functional; method in brief: as §1
[4] = tested on: Hepatovirus A; assay: Antiviral activity against Hepatitis A virus infected african green monkey Vero cells at 10^-4 dilution of 5 mg/ml by plaque formation assay; format: functional; method in brief: as §1
[5] = tested on: Bacillus subtilis; assay: Antibacterial activity against Bacillus subtilis NCTC 1040 at 4 mg/ml by agar disk diffusion assay; format: functional; conditions: read-out: DIZ
[6] = tested on: Aspergillus niger; assay: Antifungal activity against Aspergillus niger IMI 31726 at 4 mg/ml by agar disk diffusion assay; format: functional; conditions: read-out: DIZ
[7] = tested on: Candida albicans; assay: Antifungal activity against Candida albicans IMRU 3669 at 4 mg/ml by agar disk diffusion assay; format: functional; conditions: read-out: DIZ
[8] = tested on: Escherichia coli; assay: Antibacterial activity against Escherichia coli NCTC 10416 at 4 mg/ml by agar disk diffusion assay; format: functional; conditions: read-out: DIZ
[9] = tested on: Staphylococcus aureus; assay: Antibacterial activity against Staphylococcus aureus NCTC 7447 at 4 mg/ml by agar disk diffusion assay; format: functional; conditions: read-out: DIZ

For N=C1C(=S)N(c2ccc(Br)cc2)C(=O)N1c1ccc(Cl)c(C(F)(F)F)c1, the Activity [1] was “inactive”, the zone of inhibition at 4000 µg/mL [2] was 16.5 mm and the Activity [3] was 50%. The Activity [4] was “inactive”, the zone of inhibition at 4000 µg/mL [5] was 16 mm and the zone of inhibition at 4000 µg/mL [6] was 16 mm. The zone of inhibition at 4000 µg/mL [7] was 16 mm, the zone of inhibition at 4000 µg/mL [8] was 18 mm and the zone of inhibition at 4000 µg/mL [9] was 17.5 mm.
